Measured values gathered from unrelated publications.
Compare with care: the assays were run in different laboratories.
Target: Inhibitor of nuclear factor kappa-B kinase subunit beta (IKBKB, Homo sapiens, UniProt O14920)
Technique: competition with immobilised ligand
One construct used (O14920 1-756): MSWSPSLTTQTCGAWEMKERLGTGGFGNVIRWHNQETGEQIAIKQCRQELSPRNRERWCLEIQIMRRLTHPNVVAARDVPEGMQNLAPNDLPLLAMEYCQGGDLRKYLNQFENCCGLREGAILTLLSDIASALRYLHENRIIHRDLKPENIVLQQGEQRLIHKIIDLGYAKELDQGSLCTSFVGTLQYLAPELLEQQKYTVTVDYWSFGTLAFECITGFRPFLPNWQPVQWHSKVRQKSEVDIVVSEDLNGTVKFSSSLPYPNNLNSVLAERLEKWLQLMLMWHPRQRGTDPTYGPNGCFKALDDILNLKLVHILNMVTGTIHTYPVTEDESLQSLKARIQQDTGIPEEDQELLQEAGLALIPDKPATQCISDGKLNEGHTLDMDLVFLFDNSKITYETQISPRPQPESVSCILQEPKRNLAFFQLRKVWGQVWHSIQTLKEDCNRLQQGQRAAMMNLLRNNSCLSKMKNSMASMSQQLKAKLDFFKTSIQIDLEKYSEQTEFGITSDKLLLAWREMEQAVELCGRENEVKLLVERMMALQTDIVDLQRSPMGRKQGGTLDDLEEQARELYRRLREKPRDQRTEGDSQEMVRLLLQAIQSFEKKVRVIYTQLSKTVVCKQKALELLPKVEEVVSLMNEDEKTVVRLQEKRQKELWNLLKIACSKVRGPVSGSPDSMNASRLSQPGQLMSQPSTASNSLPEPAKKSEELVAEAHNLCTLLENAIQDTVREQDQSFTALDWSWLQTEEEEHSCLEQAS

`C[C@H]1CCN(c2nccc(-c3cnn4ncccc34)n2)C1` gave a remaining binding of 64% (binding; 1 µM).
For `CC(C)(C)c1ccc(-c2nc(CBr)nn2-c2cccc(O)c2)cc1`, the remaining binding was 70% (cell-free assay; 10 µM).
`CC(=O)N1CCC(c2ccc(C(=O)NC3=NCCN3)cc2C(F)(F)F)CC1` has a remaining binding of 85% (cell-free assay; 1 µM).
`CN(CCCC(F)(F)F)c1nccc(-c2cnn3ncccc23)n1` gave a remaining binding of 100% (binding; 1 µM).
`CCCCN(CCCC)C(=O)CN1C[C@H](c2cc(OC)c3c(c2)OCO3)[C@@H](C(=O)O)[C@@H]1CC(C)(C)CCC` gave a remaining binding of 81.5% (cell-free assay; 1 µM).
With `CN(C)c1ncc(F)c(-c2cnn3ncccc23)n1` the remaining binding was 80% (binding; 1 µM).
For `CCOC(=O)c1cc2cc(-c3cc(C(=O)NCc4ccc(C(=O)O)cc4)nn3C)ccc2[nH]1`, the remaining binding was 100% (cell-free assay; 0.1 µM).
For `O=C(Nc1c[nH]nc1C(=O)NC1CCNCC1)c1cc(F)cc(F)c1`, the remaining binding was 100% (binding; 1 µM).
With `CN(C)c1nccc(-c2cnc3ncccn23)n1` the remaining binding was 67% (binding; 1 µM).
With `CS(=O)(=O)c1cc(C2(NC(=O)c3cncc4c3cnn4-c3ccc(F)cc3)CC2)ccn1` the remaining binding was 100% (cell-free assay; 1 µM).
With `COc1cnc(Nc2cccc(S(N)(=O)=O)c2)nc1N1CCN(c2ccccc2)C(=O)C1` the remaining binding was 93% (binding; 1 µM).
`O=C(NCCCN1CCOCC1)c1ccc(Nc2nccc(-c3cc4ccccc4s3)n2)cc1` has a remaining binding of 5.1% (binding; 1 µM).
With `c1cncc(-c2cccc(Nc3nccc(NC4CCCCC4)n3)c2)c1` the remaining binding was 89% (binding; 10 µM).
The remaining binding of `C[C@@]1(Cc2ccc(C#N)cc2)C(=O)N(c2cc(Cl)cc(Cl)c2)c2ncc(C(=O)NC3(c4nc(C5CCC5)no4)CC3)n21` is reported as 100% (cell-free assay; 1 µM).
With `N[C@H]1CCN(c2nccc(-c3cnn4ncccc34)n2)C1` the remaining binding was 91% (binding; 1 µM).
For `O=C(O)c1cc(-c2ccc(C3CCNCC3)cc2)c2ccc(-c3ccc(C(F)(F)F)cc3)cc2c1`, the remaining binding was 100% (cell-free assay; 1 µM).
For `O=C(c1ccc(Nc2ncc(Cl)c(-c3cc4ccccc4s3)n2)cc1)N1CCC(N2CCCC2)CC1`, the remaining binding was 0.1% (binding; 1 µM).
`C[C@@H]1CN(c2ccc3ncc(-c4ccc5[nH]nc(C6CC6)c5c4)n3n2)C[C@H](C)O1` has a remaining binding of 89% (binding; 0.5 µM).
With `CCCOc1ccc([C@H]2[C@H](C(=O)O)[C@@H](c3ccc4c(c3)OCO4)CN2CC(=O)Nc2c(CC)cccc2CC)cc1` the remaining binding was 77% (cell-free assay; 1 µM).
For `Nc1ncc2c(n1)-c1c([nH]c3ccc(C#CC4CC4)cc13)CCCC2`, the remaining binding was 100% (binding; 1 µM).
`CN(C)c1nccc(-c2cnn3ncccc23)n1` has a remaining binding of 84% (binding; 1 µM).
With `Cc1cnc(Nc2ccc(C(=O)N3CCC(N4CCCC4)CC3)cc2)nc1-c1cc2ccccc2s1` the remaining binding was 0% (binding; 1 µM).
`Cc1c(NC(=O)c2cc(C(N)=O)nc3cc(F)ccc23)c(C(F)(F)F)nn1Cc1ccc(C(C)(C)C)cc1` gave a remaining binding of 100% (cell-free assay; 1 µM).
With `CC1CCCN1c1nccc(-c2cnn3ncccc23)n1` (stereo not shown) the remaining binding was 100% (binding; 1 µM).
`CNC(=O)[C@@H]1CC[C@@H](n2c(-c3ccc4cnccc4c3)nc3ccc(C(=O)NCc4cccc(C(N)=O)c4)cc32)C1` has a remaining binding of 100% (binding; 1 µM).
